Source: ChEMBL document CHEMBL2396525, “Synthesis and anti-HCMV activity of 1-[ω-(phenoxy)alkyl]uracil derivatives and analogues thereof” (Bioorg Med Chem, 2013)
Calls of active or inactive are those of the source. No cut-off for these calls is given here.

How the values were obtained:
Human alphaherpesvirus 3 [1] = assay: Antiviral activity against Varicella-zoster virus OKA; type: functional; details: strain Oka vaccine
Procedure, shortened: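 Confluent cell monolayers were infected with 10 or 100 PFU of VZV in the presence of serial compound dilutions. Plaque formation was recorded once untreated infected controls reached completion. EC50 was the concentration that reduced plaque formation by 50%.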

Influenza B virus = assay: Antiviral activity against Influenza B virus; type: functional, organism-based
Procedure, shortened: (§1)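 The assay was a cell-based cytopathicity inhibition test on confluent monolayers with serial compound dilutions. EC50 was the concentration that reduced virus-induced cytopathicity by 50%.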

[2] = test system: Human immunodeficiency virus 1; assay: Antiviral activity against HIV1 3B infected in human CEM cells assessed as inhibition of virus-induced giant cell formation after 4 to 5 days; type: functional, organism-based; details: CCRF-CEM
Procedure, shortened: (§2)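 CEM cells at about 3 × 10^5 cells/mL were infected with 100 CCID50 of HIV per mL, with compound dilutions present. They were incubated 4–5 days at 37 °C in humidified CO2, and syncytia were scored microscopically. EC50 is the concentration that inhibits giant cell formation by 50%.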

Coxsackievirus B4 = assay: Antiviral activity against Coxsackie B4 virus; type: functional, organism-based
Procedure, shortened: (§3)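 Confluent HEL, Vero, HeLa or MDCK cell cultures were inoculated with 100 CCID50 of virus alongside varying compound concentrations. Cytopathicity was scored when it reached completion in untreated virus controls. EC50 is the concentration that reduces virus-induced cytopathogenicity by 50%.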

Human betaherpesvirus 5 [3] = assay: Antiviral actiivty against Human herpesvirus 5 AD169 infected in HEL assessed as reduction of virus-induced plaque formation; type: functional, organism-based; details: Human betaherpesvirus 5, AD169
Procedure, shortened: (§4)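 HCMV strains AD-169 and Davis were tested on confluent human embryonic lung fibroblast monolayers infected with 100 PFU in the presence of serial compound concentrations. Plaques were counted once formation was complete in untreated infected controls. EC50 is the concentration that cuts plaque formation by 50%.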

Human respirovirus 3 = assay: Antiviral activity against Parainfluenza virus 3; type: functional, organism-based; procedure, shortened: as §3
[4] = Cytotoxicity against HEL assessed as minimum cytotoxic concentration required to cause microscopically detectable alteration in cell morphology; type: cell-based; details: human, HEL cells
Sindbis virus = assay: Antiviral activity against Sindbis virus; type: functional, organism-based; procedure, shortened: as §3
Human alphaherpesvirus 3 [5] = assay: Antiviral activity against Varicella-zoster virus YS; type: functional, organism-based
Procedure, shortened: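 VZV was assayed by plaque formation. Confluent cell cultures received 10 or 100 PFU with varying compound concentrations, and plaques were recorded once complete in untreated infected controls. EC50 is the concentration that reduces plaque formation by 50%.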

HEL = assay: Cytotoxicity against HEL; type: cell-based; details: human
Human betaherpesvirus 5 [6] = assay: Antiviral actiivty against Human herpesvirus 5 Davis infected in HEL assessed as reduction of virus-induced plaque formation; type: functional, organism-based; details: Human betaherpesvirus 5, Davis; procedure, shortened: as §4
Influenza A virus [7] = assay: Antiviral activity against Influenza virus A virus H3N2; type: functional, organism-based; procedure, shortened: as §1
Feline coronavirus = assay: Antiviral activity against Feline coronavirus; type: functional, organism-based
Human alphaherpesvirus 2 [8] = assay: Antiviral activity against Herpes simplex virus type 2 G; type: functional, organism-based; details: strain G; procedure, shortened: as §3
Punta Toro virus = assay: Antiviral activity against Punta Toro virus; type: functional, organism-based; procedure, shortened: as §3
[9] = test system: Respiratory syncytial virus; assay: Antiviral activity against Respiratory syncytial virus Long; type: functional, organism-based; procedure, shortened: as §3
Influenza A virus [10] = assay: Antiviral activity against Influenza virus A virus H1N1; type: functional, organism-based; procedure, shortened: as §1
Human alphaherpesvirus 1 [11] = assay: Antiviral activity against Herpes simplex virus type 1 KOS; type: functional, organism-based; procedure, shortened: as §3
[12] = test system: Mammalian orthoreovirus 1; assay: Antiviral activity against Reovirus-1; type: functional, organism-based; procedure, shortened: as §3
Human alphaherpesvirus 2 [13] = assay: Antiviral activity against Herpes simplex virus type 2 Lyons; type: functional, organism-based; procedure, shortened: as §3
Vaccinia virus = assay: Antiviral activity against Vaccinia virus Lederle; type: functional, organism-based; details: Orthopoxvirus vaccinia
Human alphaherpesvirus 1 [14] = assay: Antiviral activity against thymidine kinase deficient acyclovir-resistant Herpes simplex virus type 1 KOS; type: functional, organism-based
[15] = test system: Human immunodeficiency virus 2; assay: Antiviral activity against HIV2 ROD infected in human CEM cells assessed as inhibition of virus-induced giant cell formation after 4 to 5 days; type: functional, organism-based; details: ISOLATE ROD, CCRF-CEM; procedure, shortened: as §2
[16] = test system: Vesicular stomatitis virus; assay: Antiviral activity against Vesicular stomatitis virus; type: functional, organism-based

SMILES | Activity (Human alphaherpesvirus 3 [1]) | Activity (Influenza B virus) | Activity [2] | Activity (Coxsackievirus B4) | EC50 (Human betaherpesvirus 5 [3]) | Activity (Human respirovirus 3) | MCC [4] | Activity (Sindbis virus) | Activity (Human alphaherpesvirus 3 [5]) | CC50 (HEL) | EC50 (Human betaherpesvirus 5 [6]) | Activity (Influenza A virus [7]) | Activity (Feline coronavirus) | Activity (Human alphaherpesvirus 2 [8]) | Activity (Punta Toro virus) | Activity [9] | Activity (Influenza A virus [10]) | Activity (Human alphaherpesvirus 1 [11]) | Activity [12] | Activity (Human alphaherpesvirus 2 [13]) | also measured
O=c1ccn(CCCCCCCCOc2ccc(Br)cc2)c(=O)[nH]1 | inactive | inactive | inactive | inactive | 12 µM | inactive | ≥ 100 µM | inactive | inactive | > 100 µM | 8.9 µM | inactive | inactive | inactive | inactive | inactive | inactive | inactive | inactive | inactive | Activity (Vaccinia virus): inactive; Activity (Human alphaherpesvirus 1 [14]): inactive; Activity [15]: inactive; Activity [16]: inactive
Cc1ccccc1OCCCCCn1ccc(=O)[nH]c1=O | inactive | inactive | inactive | inactive | > 100 µM | inactive | > 100 µM | inactive | inactive | > 100 µM | > 100 µM | inactive | inactive | inactive | inactive | inactive | inactive | inactive | inactive | inactive | Activity (Vaccinia virus): inactive; Activity (Human alphaherpesvirus 1 [14]): inactive; Activity [15]: inactive; Activity [16]: inactive
Cc1ccc(OCCCCCn2ccc(=O)[nH]c2=O)cc1 | inactive | inactive | inactive | inactive | > 20 µM | inactive | 100 µM | inactive | inactive | > 100 µM | > 20 µM | inactive | inactive | inactive | inactive | inactive | inactive | inactive | inactive | inactive | Activity (Vaccinia virus): inactive; Activity (Human alphaherpesvirus 1 [14]): inactive; Activity [15]: inactive; Activity [16]: inactive
O=c1[nH]c(=O)n(CCCCCOc2ccc(Br)cc2)cc1Br | inactive | inactive | inactive | inactive | 36 µM | inactive | > 100 µM | inactive | inactive | > 100 µM | 67 µM | inactive | inactive | inactive | inactive | inactive | inactive | inactive | inactive | inactive | Activity (Vaccinia virus): inactive; Activity (Human alphaherpesvirus 1 [14]): inactive; Activity [15]: inactive; Activity [16]: inactive
Cc1cccc(OCCCCCn2ccc(=O)[nH]c2=O)c1 | inactive | inactive | inactive | inactive | 45 µM | inactive | > 100 µM | inactive | inactive | > 100 µM | 55 µM | inactive | inactive | inactive | inactive | inactive | inactive | inactive | inactive | inactive | Activity (Vaccinia virus): inactive; Activity (Human alphaherpesvirus 1 [14]): inactive; Activity [15]: inactive; Activity [16]: inactive
